According to ChEMBL document CHEMBL1129956, “4-substituted-3-phenylquinolin-2(1H)-ones: acidic and nonacidic glycine site N-methyl-D-aspartate antagonists with in vivo activity” (J Med Chem, 1997):
Calls of active or inactive are those of the source. No cut-off for these calls is given here.

Experiments:
[1] = molecular target: Glutamate receptor ionotropic, NMDA 1 (Rattus norvegicus, UniProt P35439); assay: In vitro ability to displace [3H]L-689,560 binding to glycine site on the N-methyl-D-aspartate (NMDA) glutamate receptor 1 from rat cortical membranes
Procedure, shortened: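 Glycine-site antagonist [3H]L-689,560 displaced from rat cortex/hippocampus membranes. IC50 (concentration inhibiting 50% of specific binding) taken from 5-point inhibition curves as the geometric mean of at least three experiments. A compound giving under 50% inhibition at 100 μM in two experiments is reported as >100 μM.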

[2] = test system: Mus musculus; assay: Compound was evaluated in vivo for their ability to protect against audiogenic seizure in DBA/2 mice when administered 20 mg/kg ip 30 min prior to noise stimulation out of 8 mice tested; conditions: route intraperitoneal
[3] = test system: Mus musculus; assay: compound was evaluated in vivo for their ability to protect against audiogenic seizure in DBA/2 mice when administered 20 mg/kg ip 30 min prior to noise stimulation out of 8 mice tested; format: functional; conditions: route intraperitoneal
Procedure, shortened: (§1)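 DBA/2 mice given compound intraperitoneally 30 min before noise stimulation, with protection from audiogenic seizure scored. Results are reported as an ED50 (mg/kg) or as number of mice protected per number tested at a single dose.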

[4] = molecular target: Glutamate NMDA receptor (Rattus norvegicus) (UniProt P35439+Q00959+Q00960+Q00961+Q62645+Q8VHN2+Q9R1M7); assay: (§2) Evaluated to antagonize NMDA responses in a rat cortical slice preparations; format: functional
Procedure, shortened: (§3)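 Rat cortical slice preparation; antagonist-induced rightward shift of the NMDA concentration–response curve used to calculate apparent Kb; values are the means of three determinations.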

[5] = test system: Mus musculus; assay: compound was evaluated in vivo for their ability to protect against audiogenic seizure in DBA/2 mice when administered 100 mg/kg ip 30 min prior to noise stimulation out of 8 mice tested; format: functional; conditions: route intraperitoneal; procedure, shortened: as §1
[6] = test system: Mus musculus; assay: compound was evaluated in vivo for their ability to protect against audiogenic seizure in DBA/2 mice when administered 50 mg/kg ip 30 min prior to noise stimulation out of 8 mice tested; format: functional; conditions: route intraperitoneal; procedure, shortened: as §1
[7] = test system: Mus musculus; assay: Compound was evaluated in vivo for their ability to protect against audiogenic seizure in DBA/2 mice when dosed ip 30 min prior to noise stimulation; format: functional; procedure, shortened: as §1
[8] = molecular target: Glutamate receptor ionotropic, NMDA 1 (Rattus norvegicus) (UniProt P35439); assay: as §2; format: functional; procedure, shortened: as §3
[9] = test system: Mus musculus; assay: Evaluated in vivo for their ability to protect against audiogenic seizure in DBA/2 mice when administered 20 mg/kg ip 30 min prior to noise stimulation out of 8 mice tested; conditions: route intraperitoneal
[10] = test system: Mus musculus; assay: Compound was evaluated in vivo for their ability to protect against audiogenic seizure in DBA/2 mice when dosed ip 30 min prior to noise stimulation and it is evaluated as ED50 value; format: functional; procedure, shortened: as §1
[11] = test system: Mus musculus; assay: Evaluated in vivo for their ability to protect against audiogenic seizure in DBA/2 mice when administered 100 mg/kg ip 30 min prior to noise stimulation out of 8 mice tested; conditions: route intraperitoneal
[12] = test system: Mus musculus; assay: compound was evaluated in vivo for their ability to protect against audiogenic seizure in DBA/2 mice when administered 10 mg/kg ip 30 min prior to noise stimulation out of 8 mice tested; format: functional; conditions: route intraperitoneal; procedure, shortened: as §1
[13] = test system: Mus musculus; assay: compound was evaluated in vivo for their ability to protect against audiogenic seizure in DBA/2 mice when administered 20 mg/kg ip 30 min prior to noise stimulation (expressed as no of mice protected/tested); 1/8; format: functional, organism-based; design: dose 20 mg/kg; procedure, shortened: as §1
[14] = test system: Mus musculus; assay: Compound was evaluated in vivo for their ability to protect against audiogenic seizure in DBA/2 mice when administered 20 mg/kg ip 30 min prior to noise stimulation out of 8 mice tested; format: functional; conditions: route intraperitoneal; procedure, shortened: as §1
[15] = test system: Mus musculus; assay: In vivo ability to protect against audiogenic seizure in DBA/2 mice when administered 20 mg/kg ip 30 min prior to noise stimulation out of 8 mice tested; format: functional, organism-based; design: dose 20 mg/kg; procedure, shortened: as §1
[16] = molecular target: Glutamate receptor ionotropic, NMDA 1 (Rattus norvegicus) (UniProt P35439); assay: In vitro ability to displace [3H]L-689,560 binding to glycine site on the N-methyl-D-aspartate glutamate receptor 1 from rat cortical membranes at […]
[17] = test system: Mus musculus; assay: compound was evaluated in vivo for their ability to protect against audiogenic seizure in DBA/2 mice when dosed ip 30 min prior to noise stimulation and it is evaluated as ED50 value; format: functional; procedure, shortened: as §1
[18] = molecular target: Glutamate receptor ionotropic, NMDA 1 (Rattus norvegicus) (UniProt P35439); assay: In vitro ability to displace [3H]L-689,560 binding to glycine site on the N-methyl-D-aspartate glutamate receptor 1 from rat cortical membranes at 10 uM

IC50 [1]	Kb [4]	SMILES	further results
0.19 µM		NC(=O)CCc1c(-c2ccccc2)c(=O)[nH]c2cc(Cl)ccc12	
~50 µM		CO/N=C(\C)COc1c(-c2ccccc2)c(O)nc2cc(Cl)ccc12	No. of mice protected [2]: 0
0.24 µM		O=c1[nH]c2cc(Cl)ccc2c(CCc2nn[nH]n2)c1-c1ccccc1	
> 100 µM		O=C(Cc1ccccc1)Nc1c(-c2ccccc2)c(O)nc2cc(Cl)ccc12	
> 100 µM		O=C(NCc1ccccc1)c1c(-c2ccccc2)c(=O)[nH]c2cc(Cl)ccc12	
	2.2 µM	O=C(O)CCc1c(-c2ccccc2)c(O)nc2cc(Cl)ccc12	No. of mice protected [3]: 1
4.2 µM		CN(C)CCCNc1c(-c2ccccc2)c(O)nc2cc(Cl)ccc12	No. of mice protected [5]: 6; No. of mice protected [6]: 1
0.32 µM		N#CCOc1c(-c2ccccc2)c(O)nc2cc(Cl)ccc12	ED50 [7]: 16.3 mg/kg; Kb [8]: 4.7 µM
> 100 µM		CCc1c(-c2ccccc2)c(O)nc2cc(Cl)ccc12	
11 µM		CN(C)CCOc1c(-c2ccccc2)c(O)nc2cc(Cl)ccc12	
3.5 µM		Cc1noc(CCc2c(-c3ccccc3)c(O)nc3cc(Cl)ccc23)n1	No. of mice protected [9]: 4
3.2 µM		CN(C)CCNc1c(-c2ccccc2)c(=O)[nH]c2cc(Cl)ccc12	
1.1 µM		O=C(O)CC(=O)Nc1c(-c2ccccc2)c(=O)[nH]c2cc(Cl)ccc12	
0.75 µM		N#CCCc1c(-c2ccccc2)c(=O)[nH]c2cc(Cl)ccc12	
	12 µM	CN(C)CCNc1c(-c2ccccc2)c(O)nc2cc(Cl)ccc12	No. of mice protected [5]: 8; No. of mice protected [9]: 0
3.2 µM	0.96 µM	COC(=O)COc1c(-c2ccccc2)c(O)nc2cc(Cl)ccc12	No. of mice protected [5]: 1
0.42 µM	3.4 µM	Nc1c(-c2cccc(Oc3ccccc3)c2)c(O)nc2cc(Cl)ccc12	No. of mice protected [9]: 2
6.7 µM		Nc1c(-c2ccccc2)c(=O)[nH]c2cc(Cl)ccc12	
	2.9 µM	O=S(=O)(Nc1c(-c2ccccc2)c(O)nc2cc(Cl)ccc12)c1ccccc1	No. of mice protected [9]: 1
0.78 µM		C/C(COc1c(-c2ccccc2)c(O)nc2cc(Cl)ccc12)=N\O	ED50 [10]: 9.4 mg/kg; Kb [8]: 2.8 µM

IC50 [1]	Kb [4]	SMILES	further results
	10.5 µM	Nc1c(-c2ccccc2)c(O)nc2cc(Cl)ccc12	
	4 µM	COC(=O)Cc1c(-c2ccccc2)c(O)nc2cc(Cl)ccc12	No. of mice protected [9]: 1
1.1 µM		COC(=O)Cc1c(-c2ccccc2)c(=O)[nH]c2cc(Cl)ccc12	
0.5 µM	4.6 µM	COC(=O)CCc1c(-c2ccccc2)c(O)nc2cc(Cl)ccc12	No. of mice protected [3]: 0
	2.9 µM	NC(=O)CCc1c(-c2ccccc2)c(O)nc2cc(Cl)ccc12	No. of mice protected [9]: 1
	4.5 µM	O=C(O)C(=O)Nc1c(-c2ccccc2)c(O)nc2cc(Cl)ccc12	No. of mice protected [9]: 0
0.42 µM		NC(=O)COc1c(-c2ccccc2)c(=O)[nH]c2cc(Cl)ccc12	
~10 µM		Oc1nc2cc(Cl)ccc2c(OCc2ccccc2)c1-c1ccccc1	
0.17 µM		O=C(O)CCc1c(-c2ccccc2)c(=O)[nH]c2cc(Cl)ccc12	
	11.6 µM	O=C(O)CC(=O)Nc1c(-c2ccccc2)c(O)nc2cc(Cl)ccc12	No. of mice protected [9]: 2
> 100 µM		COc1c(-c2ccccc2)c(=O)[nH]c2cc(Cl)ccc12	
> 100 µM		CN(C)c1c(-c2ccccc2)c(=O)[nH]c2cc(Cl)ccc12	
0.58 µM		O=C(O)C(=O)Nc1c(-c2ccccc2)c(=O)[nH]c2cc(Cl)ccc12	
	0.56 µM	O=C(O)COc1c(-c2cccc(Oc3ccccc3)c2)c(O)nc2cc(Cl)ccc12	No. of mice protected [9]: 0
0.27 µM	2.2 µM	CS(=O)(=O)Nc1c(-c2ccccc2)c(O)nc2cc(Cl)ccc12	No. of mice protected [9]: 0
	1.6 µM	Oc1nc2cc(Cl)ccc2c(CCc2nnn[nH]2)c1-c1ccccc1	No. of mice protected [11]: 0
1.2 µM		N#CCOc1c(-c2cccc(Oc3ccccc3)c2)c(O)nc2cc(Cl)ccc12	No. of mice protected [12]: 1; No. of mice protected [9]: 8
2.7 µM		COC(=O)C(=O)Nc1c(-c2ccccc2)c(O)nc2cc(Cl)ccc12	ED50 [13]: inactive
	1.4 µM	O=C(O)Cc1c(-c2ccccc2)c(O)nc2cc(Cl)ccc12	No. of mice protected at 20 mg/kg [3]: 0 mg/kg
		NC(=O)COc1c(-c2ccccc2)c(O)nc2cc(Cl)ccc12	No. of mice protected [14]: 0; Kb [8]: 3.1 µM

IC50 [1]	Kb [4]	SMILES	further results
11.6 µM		CN(C)C(=O)COc1c(-c2ccccc2)c(O)nc2cc(Cl)ccc12	
14.7 µM		CC(=O)Nc1c(-c2ccccc2)c(O)nc2cc(Cl)ccc12	No. of mice protected [15]: inactive
0.11 µM	1.25 µM	O=C(O)COc1c(-c2ccccc2)c(O)nc2cc(Cl)ccc12	No. of mice protected [9]: 3
25 µM		CN(C)CCNC(=O)C(=O)Nc1c(-c2ccccc2)c(O)nc2cc(Cl)ccc12	No. of mice protected [9]: 2
0.16 µM		O=C(O)Cc1c(-c2ccccc2)c(=O)[nH]c2cc(Cl)ccc12	
> 100 µM		CNc1c(-c2ccccc2)c(=O)[nH]c2cc(Cl)ccc12	
	> 10 µM	N#CCCc1c(-c2ccccc2)c(O)nc2cc(Cl)ccc12	No. of mice protected [9]: 0
		COC(=O)c1c(-c2ccccc2)c(O)nc2cc(Cl)ccc12	inhibition [16]: 69%
	0.88 µM	O=c1[nH]c2cc(Cl)ccc2c(O)c1-c1ccccc1	ED50 [17]: 4.5 mg/kg
0.9 µM		O=C(O)c1c(-c2ccccc2)c(=O)[nH]c2cc(Cl)ccc12	
		CN(C)CCNC(=O)Cc1c(-c2ccccc2)c(O)nc2cc(Cl)ccc12	inhibition [18]: 29%; No. of mice protected [9]: 0
1.7 µM		CC(=O)COc1c(-c2ccccc2)c(O)nc2cc(Cl)ccc12	No. of mice protected [14]: 5; Kb [8]: 11.4 µM
1.19 µM		O=c1[nH]c2cc(Cl)ccc2c(NS(=O)(=O)c2ccccc2)c1-c1ccccc1	
		O=c1[nH]c2cc(Cl)ccc2c(O)c1-c1cccc(Oc2ccccc2)c1	ED50 [17]: 0.9 mg/kg
		O=C(O)c1c(-c2ccccc2)c(O)nc2cc(Cl)ccc12	No. of mice protected [14]: 1; Kb [8]: 1.3 µM
> 100 µM		O=c1[nH]c2cc(Cl)ccc2cc1-c1ccccc1	
0.024 µM		O=C(O)COc1c(-c2cccc(Oc3ccccc3)c2)c(=O)[nH]c2cc(Cl)ccc12	
2 µM	> 3 µM	Oc1nc2cc(Cl)ccc2c(NCc2ccccc2)c1-c1ccccc1	No. of mice protected [9]: 1
2.8 µM		Oc1nc2cc(Cl)ccc2c(OCc2ccccn2)c1-c1ccccc1	No. of mice protected [14]: 1
